From ChEMBL document CHEMBL4609986 (Bioorg Med Chem, 2020)

Experiments:
[1] = target: T1, Dual specificity tyrosine-phosphorylation-regulated kinase 1A (Homo sapiens, UniProt Q13627); assay: Inhibition of human DYRK1A transfected in HEK293T cells co-transfected with Renilla plasmid, pGL3-NFAT and NFATc1 assessed as derepression of NFAT-dependent luciferase activity measured after 48 hrs by luciferase assay; format: cell-based, HEK-293T
In short: (§1)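 HEK293T cells transfected with PEI using DYRK1A, Renilla plasmid, IL-2-based pGL3-NFAT firefly reporter and NFATc1. Next day the same transfected population was split into 96-well plates; 6 h later cells were treated for 48 h (11-point dose curve, n = 4), then lysed. EC50 from firefly/Renilla ratio, 4-parameter agonist fit. CC50 from loss of constitutive Renilla signal, 4-parameter inhibitor fit.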

[2] = (§2) Cytotoxicity against human HEK293T cells transfected with DYRK1A co-tranfected with Renilla plasmid, pGL3-NFAT and NFATc1 assessed as reduction in luciferase activity by measuring cell number; format: cell-based, HEK-293T; in short: as §1
Homo sapiens = species on record: Homo sapiens; assay: Selectivity index, ratio of CC50 for human HEK293T cells transfected with DYRK1A co-tranfected with Renilla plasmid, pGL3-NFAT and NFATc1 assessed as reduction in luciferase activity by measuring cell number to EC50 for human DYRK1A transfected in HEK293T cells co-transfected with Renilla plasmid, pGL3-NFAT and NFATc1 assessed as derepression of NFAT-dependent luciferase activity measured after 48 hrs by luciferase assay; format: cell-based; in short: as §1
HEK-293T = assay: as §2; format: cell-based; details: hek-293t; in short: as §1
[3] = target: T1, Dual specificity tyrosine-phosphorylation-regulated kinase 1A; assay: Inhibition of DYRK1A in human pancreatic islets assessed as induction of pancreatic beta-cells replication measured after 48 hrs by Hoechst 33342 staining based analysis
In short: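 Human islets (85-95% purity) rested 12 h in low-glucose DMEM with 10% FBS and 20 nM exendin-4. Dispersed to single cells and plated on 804G-conditioned-matrix 384-well plates for 48 h. Treated 48 h, then fixed with 4% PFA. Stained with anti-insulin, anti-Ki-67 and 4 μM Hoechst 33342; Ki67+Insulin+/Insulin+ scored by high-content imaging against per-plate cutoffs.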

[4] = Cytotoxicity against mouse R7T1 cells assessed as reduction in cell viability measured after 48 hrs by Hoechst 33342 staining based analysis
In short: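 Mouse R7T1 β-cells cultured in high-glucose DMEM with 10% FBS, doxycycline and pyruvate, plated at 25,000 cells/well. Treated in quadruplicate 6 h later (0.169–10,000 nM) for 48 h. Cells fixed in paraformaldehyde and stained with 4 μM Hoechst 33342; nuclei counted by high-content imaging.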

[5] = Selectivity index, ratio of CC50 for mouse R7T1 cells assessed as reduction in cell viability measured after 48 hrs by Hoechst 33342 staining based analysis to MEC for inhibition of DYRK1A in human pancreatic islets assessed as induction of pancreatic beta-cells replication measured after 48 hrs by Hoechst 33342 staining based analysis

| EC50 [1] [nM] | MEC [3] [nM] | SMILES | CC50 [2] [nM] | Ratio CC50/EC50 (Homo sapiens) | CC50 (HEK-293T) [nM] | CC50 [4] [nM] | Selectivity Index [5] |
| --- | --- | --- | --- | --- | --- | --- | --- |
| > 10000 |  | CCOC(=O)c1cnc2ccc(-c3cc(Cl)cc(Cl)c3)nc2c1N[C@H]1CC[C@H](CN(C)C)CC1 | > 10000 |  |  |  |  |
| 108 |  | CCOC(=O)c1cnc2ccc(-c3ccnc(N)c3)nc2c1N[C@H]1CC[C@H](CN2CCCC2)CC1 | 756 | 7 |  |  |  |
| 114 |  | CCOC(=O)c1cnc2ccc(-c3ccnc(N)c3)nc2c1N[C@H]1CC[C@H](CN2CCCCC2)CC1 | 1350 | 12 |  |  |  |
| 383 |  | CCOC(=O)c1cnc2ccc(-c3ccnc(O)c3)nc2c1N[C@H]1CC[C@H](CN(C)C)CC1 | 2360 | 6 |  |  |  |
| > 10000 |  | CCOC(=O)c1cnc2ccc(-c3cc(C)nc(C)c3)nc2c1N[C@H]1CC[C@H](CN(C)C)CC1 | > 10000 |  |  |  |  |
| 990 |  | CCOC(=O)c1cnc2ccc(-c3ccc(C(=O)O)cc3)nc2c1N[C@H]1CC[C@H](CN(C)C)CC1 | > 10000 | > 10 |  |  |  |
| 2100 |  | CCOC(=O)c1cnc2ccc(-c3ccc(N)cc3)nc2c1N[C@H]1CC[C@H](CN(C)C)CC1 | > 10000 | > 5 |  |  |  |
| 4660 |  | CCOC(=O)c1cnc2ccc(-c3ccc(C(N)=O)cc3)nc2c1N[C@H]1CC[C@H](CN(C)C)CC1 | > 10000 | > 2 |  |  |  |
| 7 |  | CCOC(=O)c1cnc2ccc(-c3cc(Cl)c(O)c(Cl)c3)nc2c1N[C@H]1CC[C@H](CN2CCOCC2)CC1 | 491 | 71 |  |  |  |
| 1340 |  | CCOC(=O)c1cnc2ccc(-c3ccc(O)nc3)nc2c1N[C@H]1CC[C@H](CN(C)C)CC1 | > 10000 | > 7.5 |  |  |  |
| 100 | 250 | CCOC(=O)c1cnc2ccc(-c3cc(Cl)c(O)c(Cl)c3)nc2c1N[C@H]1CC[C@H](CO)CC1 | 2670 | 27 |  | 785 | 3.1 |
| 300 |  | CCOC(=O)c1cnc2ccc(-c3ccc(O)cc3)nc2c1N[C@H]1CC[C@H](CN(C)C)CC1 |  | > 33 | > 10000 |  |  |
| 59 | 22 | CCOC(=O)c1cnc2ccc(-c3ccnc(N)c3)nc2c1N[C@H]1CC[C@H](CN(C)C)CC1 | 1130 | 19 |  | 328 | 15 |
| 9 |  | CCOC(=O)c1cnc2ccc(-c3cc(Cl)c(O)c(Cl)c3)nc2c1N[C@H]1CC[C@H](N)CC1 | 44 | 5 |  |  |  |

More lines, now with the values behind:

| SMILES | EC50 [1] [nM] | MEC [3] [nM] | CC50 [2] [nM] | Ratio CC50/EC50 (Homo sapiens) | CC50 (HEK-293T) [nM] | CC50 [4] [nM] | Selectivity Index [5] |
| --- | --- | --- | --- | --- | --- | --- | --- |
| CC(C)CCNC(=O)c1cnc2ccc(-c3cc(Cl)c(O)c(Cl)c3)nc2c1N[C@H]1CC[C@H](CN(C)C)CC1 | 3 |  | 21 | 8 |  |  |  |
| CNC(=O)c1cnc2ccc(-c3cc(Cl)c(O)c(Cl)c3)nc2c1N[C@H]1CC[C@H](CN(C)C)CC1 | 6 |  | 36 | 6 |  |  |  |
| CN(C)C[C@H]1CC[C@H](Nc2c(C(=O)N3CCOCC3)cnc3ccc(-c4cc(Cl)c(O)c(Cl)c4)nc23)CC1 | 641 |  |  | > 16 | > 10000 |  |  |
| CN(C)C[C@H]1CC[C@H](Nc2c(C(N)=O)cnc3ccc(-c4cc(Cl)c(O)c(Cl)c4)nc23)CC1 | 15 |  | 69 | 4 |  |  |  |
| NC(=O)[C@H]1CC[C@H](Nc2c(CO)cnc3ccc(-c4cc(Cl)c(O)c(Cl)c4)nc23)CC1 | 678 |  | > 10000 | > 15 |  |  |  |
| CCOC(=O)c1cnc2ccc(-c3cc(Cl)c(O)c(Cl)c3)nc2c1Nc1ccc(CN(C)C)cc1 | 26 | 31 | 3790 | 146 |  | 226 | 7.3 |
| CCNC(=O)c1cnc2ccc(-c3cc(Cl)c(O)c(Cl)c3)nc2c1N[C@H]1CC[C@H](CN(C)C)CC1 | 6 |  | 39 | 7 |  |  |  |
| CCCCNC(=O)c1cnc2ccc(-c3cc(Cl)c(O)c(Cl)c3)nc2c1N[C@H]1CC[C@H](CN2CCOCC2)CC1 | 4 |  | 79 | 18 |  |  |  |
| CCOC(=O)c1cnc2ccc(-c3ccnc(C)c3)nc2c1N[C@H]1CC[C@H](CN(C)C)CC1 |  |  | > 10000 | > 7 |  |  |  |
| CN(C)C[C@H]1CC[C@H](Nc2c(C(=O)N(C)C)cnc3ccc(-c4cc(Cl)c(O)c(Cl)c4)nc23)CC1 | 354 |  |  | > 28 | > 10000 |  |  |
| CCOC(=O)c1cnc2ccc(-c3cc(Cl)c(O)c(Cl)c3)nc2c1N[C@H]1CC[C@H](C(=O)N2CCOCC2)CC1 | 97 | 250 | 3010 | 21 |  | 2080 | 8.3 |
| CCCNC(=O)c1cnc2ccc(-c3cc(Cl)c(O)c(Cl)c3)nc2c1N[C@H]1CC[C@H](CN(C)C)CC1 | 6 |  | 38 | 7 |  |  |  |
| CC(=O)c1cnc2ccc(-c3cc(Cl)c(O)c(Cl)c3)nc2c1N[C@H]1CC[C@H](C(N)=O)CC1 | 11 | 125 | 1660 | 153 |  | 231 | 1.8 |
| CCOC(=O)c1cnc2ccc(-c3cc(Cl)c(O)c(Cl)c3)nc2c1N[C@H]1CC[C@H](C(N)=O)CC1 | 1250 |  | > 10000 | > 8 |  |  |  |
| CCCCCNC(=O)c1cnc2ccc(-c3cc(Cl)c(O)c(Cl)c3)nc2c1N[C@H]1CC[C@H](CN(C)C)CC1 | 5 |  | 19 | 4 |  |  |  |
| CCOC(=O)c1cnc2ccc(-c3cc(Cl)c(O)c(Cl)c3)nc2c1N1CCCCC1 | 203 |  | 3460 | 17 |  |  |  |
| CCOC(=O)c1cnc2ccc(-c3cc(Cl)c(O)c(Cl)c3)nc2c1N1CCNCC1 | 73 | 250 | 10000 | > 137 |  | > 10000 | >40 |
| CC(C)CNC(=O)c1cnc2ccc(-c3cc(Cl)c(O)c(Cl)c3)nc2c1N[C@H]1CC[C@H](CN(C)C)CC1 | 6 |  | 16 | 3 |  |  |  |
| CCOC(=O)c1cnc2ccc(-c3cc(Cl)c(O)c(Cl)c3)nc2c1N1CCOCC1 | 105 |  | 3680 | 35 |  |  |  |
| NC(=O)C[C@H]1CC[C@H](Nc2c(CO)cnc3ccc(-c4cc(Cl)c(O)c(Cl)c4)nc23)CC1 | 74 | 500 | 1970 | 27 |  | 1080 | 2.2 |
| CCOC(=O)c1cnc2ccc(-c3cc(Cl)c(O)c(Cl)c3)nc2c1N[C@H]1CC[C@H](C)CC1 | > 10000 |  | > 10000 |  |  |  |  |
| CCOC(=O)c1cnc2ccc(-c3cc(Cl)c(O)c(Cl)c3)nc2c1N1CCC(C)CC1 | 123 |  | > 10000 | > 82 |  |  |  |
